Experiments:
[1] = system: NC•SL2; test: NC–RNA inhibition: ligand added to preformed NC•SL2 complex, ESI-FTMS; type: binding, HIV-1; conditions: 0.35–17.5 µM ligand added to preformed complex
[2] = system: NC•SL4; test: NC–RNA inhibition: ligand added to preformed NC•SL4 complex, ESI-FTMS; type: binding, HIV-1; conditions: 0.35–17.5 µM ligand added to preformed complex
Procedure, shortened: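 NC was expressed in E. coli BL21(DE3)-pLysE and purified non-denaturing, with two Zn2+ confirmed by MS. It was mixed equimolar with refolded hairpin (SL4 stem extended by three base pairs) for 15 min at room temperature, forming a 1:1 complex. Ligand (0.35–17.5 µM) was added to ~3.5 µM complex in 100 mM ammonium acetate pH 7.5, then read by negative-ion ESI-FTMS. IC50 at 0.5 fractional occupancy, from competition-isotherm fit, triplicate.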

[3] = system: SL2; test: Multiplexed binding assay, ternary ligand mixture added to SL2, ESI-FTMS; parameters: species or system HIV-1; conditions: ternary mixture of vancomycin, mitoxantrone and neomycin B; negative control
Procedure, shortened: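 SL2 hairpin (HIV-1 NL4-3 sequence), desalted in 100 mM ammonium acetate pH 7.5, heated 95°C 3 min, ice-cooled. Equimolar mix of up to three ligands added stepwise to 0.35 µM final RNA, giving 0.35–17.5 µM total ligand. Incubated 15 min at room temperature. Analysed by 2-propanol-assisted nanospray ESI-FTMS (7 T, negative ion). Species quantified from signal intensities divided by charge state.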

[4] = system: NC•SL3; test: NC–RNA inhibition: ligand added to preformed NC•SL3 complex, ESI-FTMS; type: binding, HIV-1; conditions: for ligand effect on NC•SL3 complex: 0.35–17.5 µM ligand added to preformed complex

SMILES	ligand effect on NC•SL2 complex [1]	ligand effect on NC•SL4 complex [2]	binding to SL2 in multiplexed assay [3]	ligand effect on NC•SL3 complex [4]	equivalents of ligand bound to NC•SL3 complex (ternary species) ([4]; 5-fold addition of ligand)
Cn1cc(NC(=O)c2cc(NC(=O)c3cc(NC=O)cn3C)cn2C)cc1C(=O)NCCC(=N)N [Distamycin A, distamycin A]	No Effect	No Effect	–	–	–
CN[C@H](CC(C)C)C(=O)N[C@H]1C(=O)N[C@@H](CC(N)=O)C(=O)N[C@H]2C(=O)N[C@H]3C(=O)N[C@H](C(=O)N[C@H](C(=O)O)c4cc(O)cc(O)c4-c4cc3ccc4O)[C@H](O)c3ccc(c(Cl)c3)Oc3cc2cc(c3O[C@@H]2O[C@H](CO)[C@@H](O)[C@H](O)[C@H]2O[C@H]2C[C@](C)(N)[C@H](O)[C@H](C)O2)Oc2ccc(cc2Cl)[C@H]1O [vancomycin]	–	–	no binding was observed	–	–
CN(C)[C@@H]1C(O)=C(C(N)=O)C(=O)[C@@]2(O)C(O)=C3C(=O)c4c(O)ccc(Cl)c4[C@@](C)(O)[C@H]3C[C@@H]12 [Chlorotetracycline, chlorotetracycline]	No Effect	No Effect	–	No Effect	–
O=C1c2c(O)ccc(O)c2C(=O)c2c(NCCNCCO)ccc(NCCNCCO)c21 [Mitoxantrone, mitoxantrone]	–	–	–	no detectable signs of dissociation	up to three

— publication PMC1390681 (Nucleic Acids Research, 2006)
